This is a sample that favours compounds with a hit; in the whole collection about 2.6% have one here.
VLA-4 inh – inhibition in a human VLA-4 binding assay | P13612 | VLA-4 expressing cells, ligand binding flow cytometry | inhibition, % (about 7 µM as worked out from the volumes in the protocol) | 330,000 compounds, 0.2% hits; in the data active = inhibition above about 50%
Rce1 inhib – inhibitors of yeast Ras-converting enzyme | Q03530 | yeast membranes, quenched prenylated peptide cleavage fluorescence | calls only | 290,000 compounds, 0.27% hits | AID 2563;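 active = fall in fluorescence gain of 50% or more versus controls, with final raw signal at or below 3038400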;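 also: plate controls were neutral control wells for no effect and wells lacking membranes for full effect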
Target sequence (Q03530 whole entry, looked up): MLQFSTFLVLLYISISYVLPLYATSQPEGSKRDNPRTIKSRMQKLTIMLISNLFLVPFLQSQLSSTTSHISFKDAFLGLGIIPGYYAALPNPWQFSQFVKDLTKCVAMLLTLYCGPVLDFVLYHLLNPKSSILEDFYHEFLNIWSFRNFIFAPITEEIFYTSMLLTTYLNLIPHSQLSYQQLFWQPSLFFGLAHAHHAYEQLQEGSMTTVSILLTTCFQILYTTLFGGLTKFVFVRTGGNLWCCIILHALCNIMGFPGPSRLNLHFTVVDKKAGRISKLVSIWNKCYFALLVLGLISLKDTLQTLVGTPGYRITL
Platelet DG rel – modulates dense granule release in human platelets; inhibition, %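 (compounds screened at 7.5 µM in platelet-rich plasma)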; AID 1663; human platelet-rich plasma, SFLLRN dense granule ATP release, luminescence; 300,000 compounds, 0.22% hits;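 active = mean replicate score, as percent of positive control, at or above 50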
TAAR1 antag – human TAAR1 antagonism. Q96RJ0. CHO RD-HGA16 TAAR1, Fluo-8 calcium fluorescence, antagonist. inhibition, % at 3 µM. 360,000 compounds, 1.5% hits;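 active = inhibition above a per-plate cutoff, the mean inhibition of test compounds on that plate plus 3 SD, cut at about 49% in these data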;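 also: 0% = DMSO plus EC80 beta-PEA response and 100% = DMSO alone without agonist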
Target sequence (Q96RJ0 whole entry, looked up): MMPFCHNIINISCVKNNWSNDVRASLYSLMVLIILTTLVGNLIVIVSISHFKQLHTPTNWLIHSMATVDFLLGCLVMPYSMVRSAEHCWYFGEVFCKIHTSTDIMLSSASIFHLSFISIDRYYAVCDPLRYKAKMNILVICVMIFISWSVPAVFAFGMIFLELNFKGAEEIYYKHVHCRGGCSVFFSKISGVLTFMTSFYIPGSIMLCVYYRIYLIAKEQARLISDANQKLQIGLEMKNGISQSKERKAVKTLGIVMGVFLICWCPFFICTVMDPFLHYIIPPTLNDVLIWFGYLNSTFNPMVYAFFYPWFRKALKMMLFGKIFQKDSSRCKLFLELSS
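Assay system: CHO-derived RD-HGA16 cells stably expressing human TAAR1 plus Gα16. Timing: 140 s kinetic read after compound, 140 s after agonist. Technique: kinetic Fluo-8 calcium fluorescence measurement. Measure: % inhibition of agonist calcium response.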
TAAR1 ag – agonists of human TAAR1; CHO RD-HGA16 TAAR1, Fluo-8 calcium fluorescence; vehicle wells 0%, saturating PEA agonist 100%; activation, % at 3 µM; 360,000 compounds, 0.99% hits;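 active = activation above the mean activation of all test compounds in the run plus 3 SD, cut at about 38% in these data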
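Assay system: CHO-derived RD-HGA16 cells with stable Gα16 and human TAAR1; timing: 17-24 h seeding, 75 min 37 °C dye, 30 min RT; read-out: % activation from peak over basal fluorescence ratio, DMSO-to-PEA scaled; measured by: kinetic Fluo-8 calcium fluorescence; benchmarks: low control DMSO, high control PEA (EC100); doses: 3 µM single concentration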
TAAR1 nonsel count – nonselective antagonism, TAAR1 counter-screen; shares compounds with TAAR1 antag; counterscreen cell line, calcium fluorescence, antagonist mode; AID 651780; inhibition, % at 3 µM; 2,400 compounds, 77% hits; in the data active = inhibition above about 22%;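 also: CHO-Ga16 host cells stimulated with ATP at an EC80 level; 0% = agonist EC80 plus vehicle and 100% = vehicle without agonist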
TAAR1 antag conf – human TAAR1 antagonism, confirmed; shares compounds with TAAR1 antag; TAAR1-expressing cells, fluorescence antagonist read-out; inhibition, % at 3 µM; 2,400 compounds, 40% hits; in the data active = inhibition above about 49%;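 also: CHO-Ga16 host cells challenged with agonist PEA near its EC80; 0% = agonist at EC80 plus vehicle and 100% = vehicle with no agonist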
Ga16 nonsel ag – nonselective Ga16 agonist in TAAR1 antagonist counter-screen; shares compounds with TAAR1 antag; Ga16-expressing cells, calcium fluorescence, agonist counterscreen; activation, % at 3 µM; 2,400 compounds, 18% hits; AID 651953; in the data active = activation above about 12%;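 also: 0% = vehicle wells and 100% = saturating stimulus response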
TAAR1 ag count – TAAR1 agonism, antagonist counter-screen. shares compounds with TAAR1 antag. hTAAR1 cell line, fluorescence activation, agonist mode. AID 651955. 2,400 compounds, 2% hits. activation, % at 3 µM; in the data active = activation above about 37%;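 also: CHO cells stably expressing TAAR1 with calcium dye readout; 0% = DMSO vehicle and 100% = full agonist response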
Active calls of the source: *; i = inactive; / = no result shown.

SMILES	VLA-4 inh	Rce1 inhib	Platelet DG rel	TAAR1 antag	TAAR1 ag	TAAR1 nonsel count	TAAR1 antag conf	Ga16 nonsel ag	TAAR1 ag count
O=C1N[C@@H](c2ccccc2)COC(=O)[C@@H](Cc2ccc(F)cc2)CC/C=C/C[C@H]1CC(=O)N(CCO)Cc1ccccc1	-20	/	/	71*	19	31*	56*	14*	21
CCOc1ccc(C2C(C(=O)c3cccs3)=C(O)C(=O)N2CCN2CCOCC2)cc1 (stereo not drawn)	2	i	2	-9	0	/	/	/	/
CC(C)C(=O)N1CCC1(C)C(=O)Nc1ccc(-n2cncn2)cc1 (stereo not drawn)	/	/	/	-12	1	/	/	/	/
COc1ccc(-c2cc(C(=O)N(C)CC(=O)Nc3ccccc3Br)c3ccccc3n2)cc1OC	17	i	5	65*	12	29*	51*	8	6
COc1ccc(NC(=O)c2cc(-c3ccccn3)nc3ccccc23)cc1S(=O)(=O)N(C)C	9	/	/	69*	22	25*	43	9	10
CCOC(=O)c1cc(NC(=O)Cc2ccc(S(=O)(=O)N3CCOCC3)s2)cc(C(=O)OCC)c1	-6	i	/	76*	12	29*	45	11	11
CCOC(=O)c1c(-c2ccc(-c3ccccc3)cc2)csc1NC(=O)c1cccc(N2C(=O)CCC2=O)c1	-7	i	-22	-21	1	/	/	/	/
Cc1ccc(-c2ccc(/C=N/N3C(=O)C4C5C=CC(C6CC56)C4C3=O)o2)c([N+](=O)[O-])c1 (stereo not drawn)	2	i	3	58*	10	33*	43	10	7
CC(C)N=C1SC(CC(=O)Nc2ccccc2)C(=O)N1C(C)C (stereo not drawn)	-1	i	3	57*	16	35*	47	7	9
O=C(NCCN1CCOCC1)c1ccc(/C=C2\Sc3ccccc3N(Cc3ccccc3F)C2=O)cc1	21	i	1	69*	12	34*	50*	13*	15
COc1cc(-c2cc3nc4ccccc4n3c(N)c2C#N)cc(OC)c1OC	2	i	4	90*	17	34*	53*	8	6
CC1CCCCN1S(=O)(=O)c1cc2c(=O)nc3ccccn3c2cc1Cl (stereo not drawn)	/	/	/	0	1	/	/	/	/
COc1cc(/C=N/NC(=O)Nc2cccc3nsnc23)cc(OC)c1OC	/	i	0	10	6	/	/	/	/
COc1ccc(C(=O)Nc2ccc(-c3n[nH]c(=S)o3)cc2)cc1	17	i	0	-2	8	/	/	/	/
CC(=O)c1ccc(N2CCN(C(=O)CCCc3nc4ccccc4s3)CC2)cc1	11	/	-1	60*	15	34*	46	11	6
CN(C)S(=O)(=O)n1cc(/C=C(\NC(=O)c2ccccc2Cl)C(=O)NCCCn2ccnc2)c2ccccc21	0	i	-3	55*	8	17	31	7	3
COc1ccc(/C=C/C(=O)NC(=S)NNC(=O)c2ccco2)cc1	-15	i	-2	25	18	/	/	/	/
O=C(NCc1nc2ccccc2[nH]1)C1=C[C@@H](c2ccc(C(F)(F)F)cc2)C[C@@H](OCc2ccc(CO)cc2)O1	16	i	-13	52*	12	25*	23	5	6
O=C(CN1C(=O)c2cccnc2Oc2ccc(Cl)cc21)NCCCc1ccccc1	1	i	-5	84*	8	32*	56*	9	9
C=CCN(CC=C)CCOc1ccccc1	2	i	-8	-3	1	/	/	/	/
COc1ccc(-c2cc(C(=O)N(C)CC(=O)Nc3ccccc3C(F)(F)F)c3ccccc3n2)cc1OC	/	/	/	67*	22	34*	49*	8	9
Cc1ccc(CSCCNC(=O)/C=C/c2ccccc2Cl)cc1	7	i	-2	52*	10	25*	27	3	6
CCC1CN(C(=O)N2CCC(C(=O)NCc3ccco3)CC2)c2cc(C)ccc2O1 (stereo not drawn)	-1	i	2	50*	14	28*	49*	9	9
O=C(Cn1cnc2c(nnn2-c2ccccc2)c1=O)NCc1ccc(F)cc1	0	i	5	-21	1	/	/	/	/
O=[N+]([O-])c1ccc(C[n+]2cccc3ccccc32)cc1	0	i	0	-21	7	/	/	/	/
SMILES	VLA-4 inh	Rce1 inhib	Platelet DG rel	TAAR1 antag	TAAR1 ag	TAAR1 nonsel count	TAAR1 antag conf	Ga16 nonsel ag	TAAR1 ag count
CC(C)C[C@H](CO)N(Cc1ccccc1)S(=O)(=O)N(Cc1ccccc1)[C@@H](CO)CC(C)C	-21	/	/	78*	11	34*	55*	9	10
CCOC(=O)c1c(-c2ccccc2)nnn1-c1nc(OCC)nc(N2CCCCC2)n1	-18	i	-4	53*	13	23*	30	6	6
COc1cccc(OCCn2cc(C(=O)c3ccco3)c3ccccc32)c1	5	i	11	70*	8	22*	46	5	7
O=C(NCc1ccccc1)C1=C[C@H](c2ccc3c(c2)OCO3)C[C@H](OCc2ccc(CO)cc2)O1	-3	i	0	59*	10	25*	32	3	3
C=C(C(=O)Oc1c(C(C)(C)C)cccc1C(C)(C)C)c1ccccc1	0	/	/	10	4	/	/	/	/
Cc1ccc2nc(-c3ccc(NC(=S)NC(=O)C(C)C)cc3)sc2c1	22	i	8	-2	4	/	/	/	/
COc1cccc(NC(=O)c2ccc3nc(C)c(N(C)Cc4ccc(NC(C)=O)cc4)n3c2)c1	/	/	/	0	2	/	/	/	/
CC(C)=CCc1cc(-c2oc3cc(O)cc(O)c3c(=O)c2O)ccc1O	28	i	0	6	0	/	/	/	/
COc1cc(CCCN2CCNC[C@@H]2c2ccccc2)cc(OC)c1OC	-6	/	/	8	2	/	/	/	/
CCc1cccc2c(C(=O)COC(=O)c3nn(C)c(=O)c4ccccc34)c[nH]c12	-7	i	-3	58*	26	37*	49	14*	11
CN1C[C@@H]2[C@@H]3C(=O)N(Cc4ccccc4)C(=O)[C@@H]3[C@](Cc3ccccc3)(C1=O)N2C(=O)c1ccc(Br)cc1	/	/	/	4	10	/	/	/	/
CC1CN(C(=O)COC(=O)Cc2ccc(Cl)cc2)CC(C)O1 (stereo not drawn)	-7	/	/	-3	1	/	/	/	/
COc1ccc(C(=O)NNC(=S)NC(=O)/C=C/c2cccs2)cc1	6	i	1	5	31	/	/	/	/
O=C(CN(C(=O)CCC(=O)Nc1ccccn1)c1ccc(F)cc1)NCCc1ccccc1	7	i	8	-1	2	/	/	/	/

Compound activity: PubChem, several laboratories
